Laboratory results: ChEMBL document CHEMBL4304756, “Second-Generation Tryptamine Derivatives Potently Sensitize Colistin Resistant Bacteria to Colistin” (ACS Med Chem Lett, 2019)
The source made the active and inactive calls. No cut-off for these calls is given here.

Key:
Escherichia coli [1] = assay: Potentiation of colistin-induced antibacterial activity against Escherichia coli YD626 assessed as colistin MIC at 50 uM incubated for 16 hrs by broth microdilution method (reference value: 1 ug/ml); type: functional; details: YD626, 16 h
Klebsiella pneumoniae [2] = assay: Potentiation of colistin-induced antibacterial activity against Klebsiella pneumoniae 2210291 harbouring mcr-1 gene assessed as colistin MIC at 50 uM incubated for 16 hrs by broth microdilution method (reference value: 16 ug/ml); type: functional; details: Klebsiella pneumoniae, 2210291, 16 h
Escherichia coli [3] = assay: Potentiation of colistin-induced antibacterial activity against Escherichia coli YD626 harbouring mcr-1 gene assessed as colistin MIC at 50 uM incubated for 16 hrs by broth microdilution method (reference value: 8 ug/ml); type: functional; details: YD626, 16 h
Acinetobacter baumannii [4] = assay: Potentiation of colistin-induced antibacterial activity against Acinetobacter baumannii 17978 assessed as colistin MIC at 50 uM incubated for 16 hrs by broth microdilution method (reference value: 2 ug/ml); type: functional; details: Acinetobacter baumannii, 17978, 16 h
Klebsiella pneumoniae [5] = assay: Potentiation of colistin-induced antibacterial activity against Klebsiella pneumoniae 2210291 assessed as colistin MIC at 50 uM incubated for 16 hrs by broth microdilution method (reference value: 1 ug/ml); type: functional; details: Klebsiella pneumoniae, 2210291, 16 h
Acinetobacter baumannii [6] = assay: Potentiation of colistin-induced antibacterial activity against Acinetobacter baumannii 17978 harbouring mcr-1 gene assessed as colistin MIC at 50 uM incubated for 16 hrs by broth microdilution method (reference value: 16 ug/ml); type: functional; details: Acinetobacter baumannii, 17978, 16 h
[7] = Cytotoxicity against mouse 4T1 cells assessed as reduction in cell viability incubated for 18 hrs by MTT assay; type: cell-based
How it was run: (§1)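 4T1 mouse mammary tumor cells exposed to compound for 18 h, alone or together with colistin at 1 μg/mL. Medium then aspirated and replaced with 0.5 mg/mL MTT in culture medium for colorimetric viability read-out. CT50 taken as the concentration giving 50% cell viability.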

[8] = Cytotoxicity against mouse 4T1 cells assessed as reduction in cell viability in presence of 1 ug/ml colistin incubated for 18 hrs by MTT assay; type: cell-based; how it was run: as §1
Klebsiella pneumoniae [9] = assay: Potentiation of colistin-induced antibacterial activity against Klebsiella pneumoniae 2210291 harbouring mcr-1 gene assessed as reduction in colistin MIC at 15 uM incubated for 16 hrs by broth microdilution method; type: functional, organism-based
How it was run: (§2)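 For the dose-response, colistin MIC was measured against mcr-1 plasmid-bearing E. coli, K. pneumoniae and A. baumannii while the adjuvant concentration was lowered stepwise (30, 15 μM, down to 5 μM). The aim was to find where the MIC rose above the 2 μg/mL CLSI susceptibility breakpoint.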

Escherichia coli [10] = assay: Potentiation of colistin-induced antibacterial activity against Escherichia coli YD626 harbouring mcr-1 gene assessed as reduction in colistin MIC at 15 uM incubated for 16 hrs by broth microdilution method; type: functional, organism-based; how it was run: as §2
Acinetobacter baumannii [11] = assay: Potentiation of colistin-induced antibacterial activity against Acinetobacter baumannii 17978 harbouring mcr-1 gene assessed as reduction in colistin MIC at 15 uM incubated for 16 hrs by broth microdilution method; type: functional, organism-based; how it was run: as §2

| SMILES | MIC (Escherichia coli [1]) [µg/mL] | MIC (Klebsiella pneumoniae [2]) [µg/mL] | MIC (Escherichia coli [3]) [µg/mL] | MIC (Acinetobacter baumannii [4]) [µg/mL] | MIC (Klebsiella pneumoniae [5]) [µg/mL] | MIC (Acinetobacter baumannii [6]) [µg/mL] | CC50 at 18 h [7] [µM] | CC50 at 18 h [8] [µM] | Activity (Klebsiella pneumoniae [9]) | Activity (Escherichia coli [10]) | Activity (Acinetobacter baumannii [11]) |
| --- | --- | --- | --- | --- | --- | --- | --- | --- | --- | --- | --- |
| O=C(Nc1cc(C(F)(F)F)cc(C(F)(F)F)c1)Nc1ccc2cc[nH]c2c1 | 0.5 | 16 | 4 | 1 | 1 | 8 |  |  |  |  |  |
| O=C(NCc1c[nH]c2ccccc12)Nc1cc(C(F)(F)F)cc(C(F)(F)F)c1 | 0.0313 | 1 | 1 | 0.125 | 0.125 | 1 |  |  |  |  |  |
| O=C(NCCc1c[nH]c2ccccc12)c1ccc(Cl)c(Cl)c1 | 0.5 | 2 | 2 | 1 | 0.5 | 2 |  |  |  |  |  |
| O=C(NCCc1c[nH]c2ccccc12)Nc1ccc(Cl)c(Cl)c1 | 0.125 | 0.5 | 1 | 0.5 | 0.25 | 0.5 | 117 | 105 |  |  |  |
| O=C(Nc1cc(Br)cc(Br)c1)Nc1ccc2cc[nH]c2c1 | 1 | 16 | 8 | 2 | 1 | 16 |  |  |  |  |  |
| O=C(NCCc1c[nH]c2ccc(Br)cc12)c1ccc(Cl)c(Cl)c1 | 0.25 | 1 | 2 | 0.5 | 0.5 | 1 |  |  |  |  |  |
| CCCCc1ccc(C(=O)NCCc2c[nH]c3ccc(Br)cc23)cc1 | 0.125 | 4 | 4 | 0.5 | 0.25 | 4 |  |  |  |  |  |
| O=C(Nc1cc(Br)cc(Br)c1)Nc1ccc2[nH]ccc2c1 | 1 | 16 | 8 | 1 | 1 | 16 |  |  |  |  |  |
| CCCCc1ccc(C(=O)NCCc2c[nH]c3ccccc23)cc1 | 0.0625 | 8 | 4 | 0.25 | 0.125 | 4 |  |  |  |  |  |
| O=C(NCCc1c[nH]c2ccccc12)c1cc(Br)cc(Br)c1 | 0.25 | 4 | 4 | 1 | 0.5 | 4 |  |  |  |  |  |
| O=C(NCc1c[nH]c2ccccc12)Nc1cc(Cl)c(Br)c(Cl)c1 | 0.25 | 8 | 8 | 1 | 0.5 | 8 |  |  |  |  |  |
| O=C(Nc1cc(Cl)c(Br)c(Cl)c1)Nc1ccc2[nH]ccc2c1 | 0.5 | 16 | 8 | 1 | 1 | 8 |  |  |  |  |  |
| CCCCc1ccc(NC(=O)NCc2c[nH]c3ccccc23)cc1 | 1 | 16 | 8 | 2 | 0.5 | 16 |  |  |  |  |  |
| O=C(NCc1c[nH]c2ccccc12)Nc1cc(Br)cc(Br)c1 | 0.25 | 16 | 4 | 1 | 0.5 | 8 |  |  |  |  |  |
| O=C(Nc1cc(Cl)c(Br)c(Cl)c1)Nc1ccc2cc[nH]c2c1 | 1 | 16 | 8 | 2 | 1 | 16 |  |  |  |  |  |
| CC(C)n1cc(-c2cccc(NC(=O)Nc3cc(Cl)c(Br)c(Cl)c3)c2)nc1N |  |  |  |  |  |  | 23.2 | 15.6 |  |  |  |
| O=C(NCCc1c[nH]c2ccc(Br)cc12)c1cc(C(F)(F)F)cc(C(F)(F)F)c1 | 0.0625 | 8 | 4 | 0.5 | 0.25 | 8 |  |  |  |  |  |
| O=C(NCc1c[nH]c2ccccc12)Nc1ccc(Cl)c(Cl)c1 | 0.5 | 16 | 4 | 2 | 0.5 | 16 |  |  |  |  |  |
| O=C(NCCc1c[nH]c2ccc(Br)cc12)Nc1cc(Br)cc(Br)c1 | 0.25 | 2 | 2 | 0.5 | 0.5 | 2 |  |  |  |  |  |
| O=C(Nc1ccc(Cl)c(Cl)c1)Nc1ccc2cc[nH]c2c1 | 1 | 16 | 8 | 2 | 1 | 16 |  |  |  |  |  |
| O=C(NCCc1c[nH]c2ccc(Br)cc12)c1cc(Br)cc(Br)c1 | 0.5 | 4 | 4 | 1 | 0.5 | 4 |  |  |  |  |  |
| O=C(Nc1cc(C(F)(F)F)cc(C(F)(F)F)c1)Nc1ccc2[nH]ccc2c1 | 0.5 | 8 | 4 | 1 | 0.5 | 8 |  |  |  |  |  |
| CCCCc1ccc(NC(=O)NCCc2c[nH]c3ccccc23)cc1 | 1 | 16 | 8 | 2 | 1 | 16 |  |  |  |  |  |
| O=C(NCCc1c[nH]c2ccccc12)c1cc(C(F)(F)F)cc(C(F)(F)F)c1 | 0.0625 | 16 | 4 | 0.25 | 0.25 | 8 |  |  |  |  |  |
| O=C(NCCc1c[nH]c2ccc(Br)cc12)Nc1cc(C(F)(F)F)cc(C(F)(F)F)c1 | 0.0313 | 2 | 4 | 0.25 | 0.5 | 2 |  |  |  |  |  |
| O=C(NCCc1c[nH]c2ccccc12)Nc1cc(Cl)c(Br)c(Cl)c1 | 0.125 | 1 | 1 | 0.5 | 0.5 | 1 |  |  | Active | Active | Active |
| CCCCc1ccc(NC(=O)Nc2ccc3[nH]ccc3c2)cc1 | 0.5 | 16 | 8 | 1 | 0.5 | 16 |  |  |  |  |  |
| CCCCc1ccc(NC(=O)Nc2ccc3cc[nH]c3c2)cc1 | 0.5 | 16 | 8 | 2 | 1 | 8 |  |  |  |  |  |
| O=C(Nc1ccc(Cl)c(Cl)c1)Nc1ccc2[nH]ccc2c1 | 0.5 | 16 | 8 | 2 | 1 | 16 |  |  |  |  |  |
